Key:
Mus musculus [1] = assay: NMDA antagonistic activity was evaluated […] in cultured mouse cortical neurons by patch clamp recordings designed to measure closed state binding to NMDA receptor-ionophore complex; format: functional
Mus musculus [2] = species: Mus musculus; assay: Inhibitory concentration against NMDA-induced cell death in cultured mouse cortical neurons; format: functional
Mus musculus [3] = assay: NMDA antagonistic activity was evaluated […] in cultured mouse cortical neurons by patch clamp recordings designed to measure open state binding to NMDA receptor-ionophore complex; format: functional
[4] = LogD value of the compound; format: physicochemical; conditions: octanol/water
Method in brief: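 LogD is the partition coefficient between octanol and pH 7.4 buffer. It was measured instrumentally by an outside laboratory.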

Mus musculus [5] = assay: NMDA antagonistic activity was evaluated […] in cultured mouse cortical neurons by patch clamp recordings designed to measure closed state binding to NMDA receptor-ionophore complex at 100 uM; format: functional
Method in brief: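 Value is the percent inhibition of NMDA-induced current at 100 μM, under closed-channel conditions in mouse cortical neuronal cultures.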

Mus musculus [6] = species: Mus musculus; assay: (§1) Ratio of IC50 value for closed channel binding to that of open channel binding.; format: functional
Rattus norvegicus = assay: In vivo anti-ischemic activity was evaluated in a rat middle cerebral artery occlusion/ reperfusion model of focal ischemia at a dose of 6 mg/kg/h for 6.5 hr (iv, infusion); format: functional
Method in brief: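 Rats underwent middle cerebral artery occlusion followed by reperfusion (focal ischemia). The drug was given by continuous intravenous infusion. The read-out was reduction in infarct volume (n = 15).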

Glutamate NMDA receptor = assay: Binding affinity at TCP site of NMDA receptor was determined in rat brain homogenate by [3H]TCP displacement.; format: tissue-based
[7] = molecular target: Glutamate NMDA receptor (Rattus norvegicus) (UniProt P35439+Q00959+Q00960+Q00961+Q62645+Q8VHN2+Q9R1M7); assay: Compound at 10 uM was tested for the inhibition of radioligand [3H]TCP binding to TCP site of NMDA receptor in rat brain homogenate; format: tissue-based
[8] = as §1; format: functional

SMILES | IC50 (Mus musculus [2]) [µM] | Ki (Glutamate NMDA receptor) [µM] | other results
C[C@]12N[C@H](Cc3ccccc31)c1ccccc12 [DIZOCILPINE] | 0.067 | – | IC50 (Mus musculus [1]): 5.8 µM; IC50 (Mus musculus [3]): 0.1 µM; logD ([4]; read-out: logD): 1.79
[Cl-].c1ccc2c(c1)C1CC(c3ccoc3)(c3ccoc3)C2c2cccc[n+]21 (stereo not drawn) | 0.039 | 0.0018 | Inhibition (Mus musculus [5]): 12%; Ratio (Mus musculus [6]): >700; IC50 (Mus musculus [1]): > 100 µM; IC50 (Mus musculus [3]): 0.14 µM; logD ([4]; read-out: logD): -3.41; inhibition in vivo at 6 mg/kg/h (Rattus norvegicus): 50%
c1ccc2c(c1)C1CC(c3nccs3)(c3nccs3)C2c2cccc[n+]21 (stereo not drawn) | – | 0.017 | –
CCOC1(OCC)C2c3ccccc3C([n+]3ccccc32)C1(C)C.[Cl-] (stereo not drawn) | – | 0.0053 | Inhibition (Mus musculus [5]): -8.5%; Ratio (Mus musculus [6]): >384; IC50 (Mus musculus [1]): > 100 µM; IC50 (Mus musculus [3]): 0.26 µM; logD [4]: -4.08
c1cncc(C2(c3cccnc3)CC3c4ccccc4C2c2cccc[n+]23)c1 (stereo not drawn) | – | 2.27 | –
c1ccc2c(c1)C1CC(c3ccsc3)(c3ccsc3)C2c2cccc[n+]21 (stereo not drawn) | 0.045 | 0.0018 | –
COc1ccc(C2(c3ccc(OC)cc3)CC3c4ccccc4C2c2cccc[n+]23)cc1 (stereo not drawn) | – | 28.1 | –
c1csc(C2(c3cccs3)CC3c4ccccc4C2c2cccc[n+]23)c1 (stereo not drawn) | 0.023 | 0.0021 | –
c1ccc2c(c1)C1CC(c3ccncc3)(c3ccncc3)C2c2cccc[n+]21 (stereo not drawn) | – | – | inhibition [7]: 54%
Clc1ccc(C2(c3ccc(Cl)cc3)CC3c4ccccc4C2c2cccc[n+]23)cc1 (stereo not drawn) | – | – | inhibition [7]: 45%
Clc1cccc(C2(c3cccc(Cl)c3)CC3c4ccccc4C2c2cccc[n+]23)c1 (stereo not drawn) | – | 0.104 | –
c1ccc(C2(c3ccccn3)CC3c4ccccc4C2c2cccc[n+]23)nc1 (stereo not drawn) | – | 0.0084 | –
Brc1cccc(C2(c3cccc(Br)c3)CC3c4ccccc4C2c2cccc[n+]23)c1 (stereo not drawn) | – | 0.185 | –
c1ccc2c(c1)C1CC(c3ncc[nH]3)(c3ncc[nH]3)C2c2cccc[n+]21 (stereo not drawn) | – | 1.67 | –
c1ccc2c(c1)C1CC(c3cncs3)(c3cncs3)C2c2cccc[n+]21 (stereo not drawn) | – | 0.12 | –
c1ccc2c(c1)C1CC(c3cocn3)(c3cocn3)C2c2cccc[n+]21 (stereo not drawn) | – | 0.093 | –
c1ccc(C2(N3CCCCC3)CCCCC2)cc1 [PHENCYCLIDINE] | – | – | IC50 (Mus musculus [1]): 13.9 µM; Ratio [8]: 51; IC50 (Mus musculus [3]): 0.27 µM; logD ([4]; read-out: logD): 1.76
c1ccc(C2(c3ccccc3)CC3c4ccccc4C2c2cccc[n+]23)cc1 (stereo not drawn) | 0.197 | 0.0082 | –
COc1cccc(C2(c3cccc(OC)c3)CC3c4ccccc4C2c2cccc[n+]23)c1 (stereo not drawn) | – | 0.041 | –
Fc1ccc(C2(c3ccc(F)cc3)CC3c4ccccc4C2c2cccc[n+]23)cc1 (stereo not drawn) | – | 2.21 | –
Brc1ccc(C2(c3ccc(Br)cc3)CC3c4ccccc4C2c2cccc[n+]23)cc1 (stereo not drawn) | – | – | inhibition [7]: 22%
c1coc(C2(c3ccco3)CC3c4ccccc4C2c2cccc[n+]23)c1 (stereo not drawn) | 0.036 | 0.0019 | –
c1ccc2c(c1)C1CC(c3cc[nH]c3)(c3cc[nH]c3)C2c2cccc[n+]21 (stereo not drawn) | 0.03 | 0.0031 | –
c1ccc2c(c1)C1CC(c3cc[nH]n3)(c3cc[nH]n3)C2c2cccc[n+]21 (stereo not drawn) | 0.271 | 0.013 | –

Reference: ChEMBL document CHEMBL1128339, “Discovery of 6,11-ethano-12,12-diaryl-6,11-dihydrobenzo[b]quinolizinium cations, a novel class of N-methyl-D-aspartate antagonists” (J Med Chem, 1995)
